Measured values: ChEMBL document CHEMBL5096187, “Efficient Synthesis and Bioevaluation of Novel Dual Tubulin/Histone Deacetylase 3 Inhibitors as Potential Anticancer Agents” (J Med Chem, 2021)

Tests used:
[1] = target: Tubulin (Sus scrofa) (UniProt P02554+P02550); experiment: Inhibition of pig brain tubulin polymerization at 10 uM measured after 20 mins by spectrometric method relative to control
Procedure, shortened: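 Pig brain tubulin was purified by three assembly/disassembly cycles and then phosphocellulose chromatography. Compound at 10 μM in PEM buffer with 1 mM GTP and 5% glycerol at 37 °C. Polymerization followed at 340 nm; inhibition taken at 20 min versus vehicle control.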

[2] = system: Jurkat; experiment: Antiproliferative activity against human Jurkat cells assessed as inhibition of cell viability measured for 48 hrs by microplate reader based CCK-8 assay; format: functional
[3] = target: T1, Histone deacetylase 8 (Homo sapiens, UniProt Q9BY41); experiment: Inhibition of full length C-terminal his-tagged human recombinant HDAC8 ([…]) expressed in baculovirus in Sf9 insect cells using Ac-Leu-Gly-Lys (Tfa)-AMC as substrate pretreated for 5 mins followed by substrate addition and measured after 30 mins
T1 sequence (Q9BY41 whole entry): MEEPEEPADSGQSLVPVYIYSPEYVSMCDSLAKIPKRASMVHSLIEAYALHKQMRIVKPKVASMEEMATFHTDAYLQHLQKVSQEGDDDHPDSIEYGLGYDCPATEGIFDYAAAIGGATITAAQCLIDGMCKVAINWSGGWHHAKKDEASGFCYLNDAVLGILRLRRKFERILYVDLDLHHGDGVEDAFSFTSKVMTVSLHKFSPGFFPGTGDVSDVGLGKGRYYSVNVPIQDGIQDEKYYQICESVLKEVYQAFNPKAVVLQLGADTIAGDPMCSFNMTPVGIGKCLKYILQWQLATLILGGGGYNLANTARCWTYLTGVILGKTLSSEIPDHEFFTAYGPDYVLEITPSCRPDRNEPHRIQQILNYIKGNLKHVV

[4] = target: T2, Protein deacetylase HDAC6 (Homo sapiens, UniProt Q9UBN7); experiment: Inhibition of full length N-terminal GST-tagged human recombinant HDAC6 (1 to 1215 residues) expressed in Baculovirus infected Sf9 cells using Ac-Leu-Gly-Lys (Ac)-AMC as substrate pretreated for 5 mins followed by substrate addition and measured after 30 mins
T2 sequence (Q9UBN7 whole entry): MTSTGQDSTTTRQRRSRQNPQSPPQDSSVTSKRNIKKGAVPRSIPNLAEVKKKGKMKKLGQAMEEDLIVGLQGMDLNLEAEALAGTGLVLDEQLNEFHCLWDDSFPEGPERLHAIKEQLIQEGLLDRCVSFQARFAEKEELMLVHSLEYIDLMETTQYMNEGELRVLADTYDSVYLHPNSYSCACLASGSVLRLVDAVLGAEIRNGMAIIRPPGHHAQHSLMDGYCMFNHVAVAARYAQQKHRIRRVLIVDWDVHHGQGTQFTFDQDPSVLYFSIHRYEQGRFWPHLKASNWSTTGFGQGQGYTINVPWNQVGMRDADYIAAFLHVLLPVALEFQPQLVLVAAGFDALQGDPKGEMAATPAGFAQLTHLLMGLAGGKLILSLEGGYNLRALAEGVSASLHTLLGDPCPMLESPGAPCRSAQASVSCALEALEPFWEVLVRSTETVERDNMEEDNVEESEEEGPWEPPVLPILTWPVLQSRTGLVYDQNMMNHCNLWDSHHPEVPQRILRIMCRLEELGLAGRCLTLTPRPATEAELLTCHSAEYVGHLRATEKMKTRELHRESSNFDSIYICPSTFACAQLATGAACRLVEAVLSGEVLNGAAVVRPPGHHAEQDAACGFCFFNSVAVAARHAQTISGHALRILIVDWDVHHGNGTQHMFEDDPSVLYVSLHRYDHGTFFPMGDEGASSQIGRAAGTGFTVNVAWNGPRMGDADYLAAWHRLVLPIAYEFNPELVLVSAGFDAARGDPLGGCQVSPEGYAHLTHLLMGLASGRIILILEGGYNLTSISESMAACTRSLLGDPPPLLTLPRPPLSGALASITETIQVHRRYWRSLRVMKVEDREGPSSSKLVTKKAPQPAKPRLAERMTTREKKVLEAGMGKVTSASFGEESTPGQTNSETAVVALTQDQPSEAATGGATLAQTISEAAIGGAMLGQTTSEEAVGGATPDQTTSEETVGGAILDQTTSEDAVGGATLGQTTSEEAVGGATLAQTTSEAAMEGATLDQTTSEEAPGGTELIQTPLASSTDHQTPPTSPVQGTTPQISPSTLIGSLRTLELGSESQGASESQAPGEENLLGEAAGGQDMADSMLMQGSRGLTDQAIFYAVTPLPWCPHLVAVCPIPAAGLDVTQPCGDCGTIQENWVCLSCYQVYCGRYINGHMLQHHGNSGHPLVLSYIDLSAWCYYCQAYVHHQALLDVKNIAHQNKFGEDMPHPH
Procedure, shortened: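 HDAC6 at 15 ng/well in Tris buffer pH 8.0 with MgCl2, BSA, NaCl and KCl. Ten 3-fold dilutions preincubated 5 min at room temperature, then 10 μM Ac-Leu-Gly-Lys(Ac)-AMC for 30 min at 37 °C. IC50 by normalized dose–response nonlinear fit; performed at least three times.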

[5] = target: Histone deacetylase 3 (Homo sapiens, UniProt O15379); experiment: Inhibition of recombinant HDAC3 (unknown origin) using Ac-Leu-Gly-Lys (Ac)-AMC as substrate pretreated for 5 mins followed by substrate addition and measured after 30 mins
Chain of Histone deacetylase 3 (O15379 whole entry): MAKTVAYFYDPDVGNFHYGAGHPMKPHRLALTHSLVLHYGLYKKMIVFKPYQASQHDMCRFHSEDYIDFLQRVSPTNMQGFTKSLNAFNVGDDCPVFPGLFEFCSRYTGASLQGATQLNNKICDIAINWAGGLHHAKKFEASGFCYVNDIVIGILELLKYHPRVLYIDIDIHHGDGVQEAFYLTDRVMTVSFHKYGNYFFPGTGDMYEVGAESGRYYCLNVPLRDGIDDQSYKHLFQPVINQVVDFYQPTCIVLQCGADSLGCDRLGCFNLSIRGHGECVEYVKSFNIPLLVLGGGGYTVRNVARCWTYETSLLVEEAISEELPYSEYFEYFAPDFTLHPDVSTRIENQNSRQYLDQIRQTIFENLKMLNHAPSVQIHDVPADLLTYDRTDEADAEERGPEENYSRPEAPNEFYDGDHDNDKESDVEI

[6] = system: A549; experiment: Antiproliferative activity against human A549 cells assessed as inhibition of cell viability measured for 48 hrs by microplate reader based CCK-8 assay; format: functional; conditions: A549, 48 h
[7] = system: B16-F10; experiment: Antiproliferative activity against mouse B16-F10 cells assessed as inhibition of cell viability measured for 48 hrs by microplate reader based MTT assay; format: functional; conditions: B16-F10, 48 h
Procedure, shortened: (§1)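 Cells grown in RPMI-1640 with 10% FBS and seeded at 5000 cells/well. After overnight attachment, compound was added in medium with 0.1% DMSO for 48 h at 37 °C. Read-out was MTT for HCT-116, B16-F10 and A549, and CCK-8 for Jurkat (0.5 mg/mL, 4 h), with absorbance at 570 nm. IC50 from nonlinear regression; at least three independent experiments.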

[8] = system: HCT-116; experiment: Antiproliferative activity against human HCT-116 cells assessed as inhibition of cell viability measured for 48 hrs by microplate reader based MTT assay; format: functional; conditions: HCT-116, 48 h; procedure, shortened: as §1
[9] = target: Histone deacetylase 1 (Homo sapiens, UniProt Q13547); experiment: Inhibition of full length recombinant human HDAC1 (1 to 482 residues) expressed in Baculovirus system using Ac-Leu-Gly-Lys (Ac)-AMC as substrate pretreated for 5 mins followed by substrate addition and measured after 30 mins
Chain of Histone deacetylase 1 (Q13547 whole entry, the tested form may be a part): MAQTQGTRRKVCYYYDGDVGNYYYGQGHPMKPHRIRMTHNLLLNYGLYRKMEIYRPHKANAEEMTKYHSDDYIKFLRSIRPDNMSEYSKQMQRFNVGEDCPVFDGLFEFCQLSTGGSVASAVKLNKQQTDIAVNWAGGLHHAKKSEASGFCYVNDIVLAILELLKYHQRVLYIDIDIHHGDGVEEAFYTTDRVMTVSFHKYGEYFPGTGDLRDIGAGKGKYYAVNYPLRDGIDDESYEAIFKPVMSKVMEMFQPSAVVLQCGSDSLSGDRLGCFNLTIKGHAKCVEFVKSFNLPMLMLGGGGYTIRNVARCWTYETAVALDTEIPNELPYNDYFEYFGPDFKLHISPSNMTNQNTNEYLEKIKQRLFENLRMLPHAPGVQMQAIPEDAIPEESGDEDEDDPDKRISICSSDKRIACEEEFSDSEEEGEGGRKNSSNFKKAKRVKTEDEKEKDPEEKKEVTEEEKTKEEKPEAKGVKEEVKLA

[10] = target: T3, Histone deacetylase 7 (Homo sapiens, UniProt Q8WUI4); experiment: Inhibition of full length N-terminal GST-tagged human recombinant HDAC7 (501 to 952 residues) expressed in Baculovirus system using Ac-Leu-Gly-Lys (Ac)-AMC as substrate pretreated for 5 mins followed by substrate addition and measured after 30 mins
T3 sequence (Q8WUI4 whole entry): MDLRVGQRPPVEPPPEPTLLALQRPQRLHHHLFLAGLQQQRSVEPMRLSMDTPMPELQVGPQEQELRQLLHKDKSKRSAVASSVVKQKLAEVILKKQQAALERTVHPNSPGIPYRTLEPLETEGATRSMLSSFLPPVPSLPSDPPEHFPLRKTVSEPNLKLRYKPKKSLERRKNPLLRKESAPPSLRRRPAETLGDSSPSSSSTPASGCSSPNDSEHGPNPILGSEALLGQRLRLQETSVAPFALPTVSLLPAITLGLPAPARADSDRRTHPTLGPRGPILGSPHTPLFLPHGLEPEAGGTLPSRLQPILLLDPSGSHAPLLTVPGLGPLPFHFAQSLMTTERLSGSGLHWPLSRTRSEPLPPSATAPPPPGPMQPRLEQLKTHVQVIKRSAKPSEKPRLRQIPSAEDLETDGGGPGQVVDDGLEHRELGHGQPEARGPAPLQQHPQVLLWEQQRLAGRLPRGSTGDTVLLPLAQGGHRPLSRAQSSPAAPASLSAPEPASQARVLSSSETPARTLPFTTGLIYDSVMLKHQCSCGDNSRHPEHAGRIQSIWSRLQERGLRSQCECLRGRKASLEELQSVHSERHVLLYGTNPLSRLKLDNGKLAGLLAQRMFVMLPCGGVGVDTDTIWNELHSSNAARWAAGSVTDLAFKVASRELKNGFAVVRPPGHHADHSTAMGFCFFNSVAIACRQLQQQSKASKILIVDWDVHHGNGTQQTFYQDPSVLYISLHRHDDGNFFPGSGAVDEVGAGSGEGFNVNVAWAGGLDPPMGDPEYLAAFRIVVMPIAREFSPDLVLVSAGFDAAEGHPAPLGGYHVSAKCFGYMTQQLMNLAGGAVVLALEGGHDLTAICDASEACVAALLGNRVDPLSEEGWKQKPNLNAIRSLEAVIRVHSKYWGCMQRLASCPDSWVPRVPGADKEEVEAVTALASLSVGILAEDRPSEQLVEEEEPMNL

[11] = Antiproliferative activity against human YCC-11 cells assessed as inhibition of cell viability; format: functional, cell-based
[12] = target: T4, Protein deacetylase HDAC6 (Homo sapiens) (UniProt Q9UBN7); experiment: Inhibition of recombinant HDAC6 (unknown origin) at 1 uM relative to control
T4 sequence (whole entry): T2 sequence (Q9UBN7 whole entry)
Procedure, shortened: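 Single-point test at 1 μM against recombinant HDAC6 (15 ng/well) in 25 mM Tris pH 8.0, 1 mM MgCl₂, 0.1 mg/mL BSA, 137 mM NaCl, 2.7 mM KCl. Compound preincubated 5 min at room temperature, then Ac-Leu-Gly-Lys(Ac)-AMC 10 μM, 30 min at 37 °C. Trypsin/TSA developer 30 min. Fluorescence read at ex 350−360/em 450−460 nm.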

[13] = Antiproliferative activity against human YCC3/7 cells assessed as inhibition of cell viability; format: functional, cell-based

Chain of Tubulin (Sus scrofa) (P02550 whole entry, looked up): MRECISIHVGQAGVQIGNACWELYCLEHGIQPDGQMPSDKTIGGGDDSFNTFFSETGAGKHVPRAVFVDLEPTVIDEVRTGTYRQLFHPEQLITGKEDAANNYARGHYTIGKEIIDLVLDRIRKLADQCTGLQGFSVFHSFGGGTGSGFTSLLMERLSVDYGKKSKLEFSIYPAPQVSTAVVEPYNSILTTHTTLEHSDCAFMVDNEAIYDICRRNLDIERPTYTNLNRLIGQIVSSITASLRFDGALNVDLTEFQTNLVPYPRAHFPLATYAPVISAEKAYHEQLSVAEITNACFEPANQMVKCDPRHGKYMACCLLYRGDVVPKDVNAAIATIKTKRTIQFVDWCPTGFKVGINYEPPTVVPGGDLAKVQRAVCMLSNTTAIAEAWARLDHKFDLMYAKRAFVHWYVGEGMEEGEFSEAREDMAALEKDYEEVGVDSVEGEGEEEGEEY
Chain of Tubulin (Sus scrofa) (P02554 whole entry, looked up): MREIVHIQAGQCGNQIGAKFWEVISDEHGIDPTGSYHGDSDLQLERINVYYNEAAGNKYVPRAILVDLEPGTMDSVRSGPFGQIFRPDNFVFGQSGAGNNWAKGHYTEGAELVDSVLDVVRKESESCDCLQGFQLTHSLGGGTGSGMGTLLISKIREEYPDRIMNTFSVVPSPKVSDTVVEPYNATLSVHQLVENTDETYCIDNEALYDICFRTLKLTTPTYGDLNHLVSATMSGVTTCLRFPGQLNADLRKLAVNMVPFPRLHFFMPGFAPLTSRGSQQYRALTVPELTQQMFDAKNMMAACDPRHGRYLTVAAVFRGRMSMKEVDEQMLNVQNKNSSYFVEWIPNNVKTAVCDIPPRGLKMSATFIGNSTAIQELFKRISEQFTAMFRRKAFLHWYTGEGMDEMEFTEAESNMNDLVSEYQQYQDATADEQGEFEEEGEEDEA

inhibition [1] [%] | IC50 [2] [nM] | IC50 [3] [nM] | IC50 [4] [nM] | IC50 [5] [nM] | IC50 [6] [nM] | IC50 [7] [nM] | IC50 [8] [nM] | IC50 [9] [nM] | IC50 [10] [nM] | inhibition [12] [%] | SMILES | IC50 [11] [nM] | IC50 [13] [nM]
67 | 260 | 800 | 30200 | 3960 | 2980 | 3950 | 870 | 14400 | 43000 | – | COc1cc(C(=O)c2csc(-c3ccc(NC(=O)/C=C/C(=O)Nc4ccccc4N)cc3)n2)cc(OC)c1OC | – | –
39 | 530 | 8840 | 1150 | 9560 | 1930 | 3830 | 100 | 6270 | – | > 50 | COc1cc(C(=O)c2csc(-c3ccc(OCCCC(=O)NO)cc3)n2)cc(OC)c1OC | 920 | 1280
47 | 20 | 2710 | 1590 | 19100 | 750 | 1380 | 100 | 8490 | – | > 50 | COc1cc(C(=O)c2csc(-c3ccc(/C=C/C(=O)NO)cc3)n2)cc(OC)c1OC | 4090 | 6140
